Results on 16 molecules are retold here after ChEMBL document CHEMBL1138870, “In vitro and in vivo efficacy and in vitro metabolism of 1-phenyl-3-aryl-2-propen-1-ones against Plasmodium falciparum” (Bioorg Med Chem Lett, 2006).

Calls of active or inactive are those of the source. No cut-off for these calls is given here.

In series [1] the test system is Plasmodium falciparum. As to the kind of experiment: Antimalarial activity against Plasmodium falciparum W2. Type of series: functional, organism-based. The essentials: (§1)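 Cultured P. falciparum parasites were exposed to compound, and inhibition of [³H]hypoxanthine uptake was measured to give the IC50. Values come from a single experiment.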
In series [2] the test system is Plasmodium falciparum. Nature of the series: Resistance index, IC50 of Plasmodium falciparum W2/IC50 Plasmodium falciparum D6. The class given is ADME, organism-based. The note with it: in vitro. The essentials: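 Ratio of IC50 against P. falciparum W2 to IC50 against strain D6. Each IC50 comes from in vitro inhibition of [3H]hypoxanthine uptake by the parasites, with values from a single experiment.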

The test system of series [3] is Mus musculus. Nature of the series: Effect on survival of mice (Mus musculus) infected with Plasmodium berghei at 640 mg/kg, perorally. Set-up: dose 640 mg/kg. Type of series: functional, organism-based. Summed up:
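Mice were inoculated intraperitoneally on day 0 with 1.0 × 10⁶ P. berghei P-line-infected red cells. Compound was dissolved in DMSO, diluted with 0.5% hydroxyethylcellulose and 0.1% Tween, and given orally once daily on days 3–7 at 640 mg/kg/dose. Survival of five treated mice was compared with five untreated infected controls.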

Series [4] concerns Plasmodium falciparum. Nature of the series: Antimalarial activity against Plasmodium falciparum D6. Type of series: functional, organism-based. The essentials:
as §1

The nature of series [5]: Metabolic stability in mouse liver microsomes. The class given is ADME, Microsome. A general note: Microsomes from liver hold many membrane-bound enzymes, among them those of drug oxidation.

By IC50 is commonly meant the concentration needed to halve the response being measured. Low readings indicate higher potency, high ones lower potency. As a reminder, the half-life is the time in which the quantity being followed falls by half.

`O=C(/C=C/c1ccnc2ccccc12)c1cc(Cl)ccc1Cl`: the values for the 50% inhibitory concentration (IC50) in series [1] and in series [4] were 230 nM and 190 nM, respectively. Further, the “Ratio IC50” value in series [2] is 1.2. Moreover, the outcome in series [3] was inactive.
On to `COc1ccc(C(=O)/C=C/c2ccnc3ccccc23)cc1F`, for which the values for the half-maximal inhibitory concentration (IC50) in series [1] and in series [4] were 3200 nM and 930 nM, respectively. For the same molecule, the “Ratio IC50” value in series [2] was 3.4. The same molecule had a half-life in series [5] of 30.6 min. Also, the result in series [3] was inactive.
With `O=C(/C=C/c1ccnc2ccccc12)c1ccc(Cl)c(Cl)c1`, the 50% inhibitory concentration (IC50) in series [1] was determined as 800 nM; in series [4], 1700 nM. The “Ratio IC50” value in series [2] is recorded as 0.47. The result in series [3] was inactive.
As for `COc1ccc(C(=O)/C=C/c2ccnc3ccccc23)cc1OC`, the IC50 in series [1] was 500 nM; in series [4], 880 nM. Besides, in series [2], the “Ratio IC50” value amounted to 0.57. The half-life in series [5] is 15.6 min. For the same molecule, the result in series [3] was inactive.
Regarding `CCN(CC)CCCC(C)Nc1ccnc2cc(Cl)ccc12` (centres undefined), the result in series [3] was Active.
For `COc1ccc(C(=O)/C=C/c2cnc3ccccc3c2)cc1OC`, the results for the IC50 in series [1] and in series [4] were 2200 nM and 3400 nM, respectively. In addition, the “Ratio IC50” value in series [2] was 0.65.
For the molecule `O=C(/C=C/c1cnc2ccccc2c1)c1cc(F)ccc1F`, the results for the half-maximal inhibitory concentration (IC50) in series [1] and in series [4] were 7800 nM and 5600 nM, respectively. The “Ratio IC50” value in series [2] was determined as 1.4.
The corresponding values for `COc1ccc(C(=O)/C=C/c2ccnc3ccccc23)cc1` are 10000 nM, 5400 nM and 1.9.
Taken in the same sequence, the figures for `COc1cc(OC)cc(C(=O)/C=C/c2cccc3ccccc23)c1` were 4300 nM, 4500 nM and 0.96.
Consider `COc1cc(F)ccc1C(=O)/C=C/c1ccnc2ccccc12`, for which the IC50 in series [1] came out at 6200 nM; in series [4], 6000 nM. For the same molecule, the “Ratio IC50” value in series [2] is recorded as 1.
Taken in the same sequence, the figures for `COc1ccc(C(=O)/C=C/c2cnc3ccccc3c2)cc1` were 3300 nM, 1800 nM and 1.8.
Taken in the same sequence, the figures for `COc1cc(C(=O)/C=C/c2cnc3ccccc3c2)cc(OC)c1OC` were 14000 nM, 21000 nM and 0.67.
As for `O=C(/C=C/c1cnc2ccccc2c1)c1cc(Cl)ccc1Cl`, the IC50 came to 1700 nM in series [1] and 620 nM in series [4]. Also, in series [2], the “Ratio IC50” value was 2.7. The half-life in series [5] was 24.6 min. In series [3], the outcome was inactive.
With `COc1ccc(F)cc1C(=O)/C=C/c1ccc2ccccc2n1`, the IC50 in series [1] was 670 nM; in series [4], 3800 nM. Further, the “Ratio IC50” value in series [2] is 0.18.
The corresponding values for `COc1ccc(C(=O)/C=C/c2cnc3ccccc3c2)cc1Cl` are 1600 nM, 2300 nM and 0.7.
Take `COc1cccc(OC)c1C(=O)/C=C/c1cnc2ccccc2c1`: the figures for the concentration for half-maximal inhibition (IC50) in series [1] and in series [4] were 1100 nM and 2200 nM, respectively. The “Ratio IC50” value in series [2] is 0.53.
